In ChEMBL document CHEMBL1123445, “Synthesis and antifolate properties of 5,10-methylenetetrahydro-8,10-dideazaminopterin” (J Med Chem, 1986):
Values after ≈ are worked out from the molar mass of the structure shown.

Experiments:
Enterococcus faecium [1] = assay: Compound was evaluated for growth inhibition in Streptococcus faecium ATCC 8043; format: functional, organism-based
How it was run: (§1)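 Bacterial growth inhibition was run in medium with folate at 1 ng/mL.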

Dihydrofolate reductase = Dihydrofolate reductase (Lactobacillus casei, UniProt P00381); assay: Compound was evaluated for the inhibition of dihydrofolate reductase (DHFR)derived from Lactobacillus casei; set-up: species or system Lacticaseibacillus casei
Sequence of Dihydrofolate reductase (P00381 whole entry): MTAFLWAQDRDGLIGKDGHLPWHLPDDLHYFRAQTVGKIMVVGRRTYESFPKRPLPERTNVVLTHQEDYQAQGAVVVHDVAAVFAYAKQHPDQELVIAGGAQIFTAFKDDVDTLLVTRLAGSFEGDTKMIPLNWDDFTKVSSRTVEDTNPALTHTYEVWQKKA

L1210 [2] = assay: Compound was evaluated for growth inhibition in L1210 murine leukemia cells; format: functional, cell-based; conditions: Mus musculus
L1210 [3] = assay: Compound was evaluated for inhibitory activity against DHFR in L1210 cells; format: functional, cell-based, Mus musculus
Enterococcus faecium [4] = assay: Compound was evaluated for growth inhibition in Streptococcus faecium MTX-resistant; format: functional, organism-based; how it was run: as §1
Lacticaseibacillus casei [5] = assay: Compound was evaluated for growth inhibition in Lactobacillus casei ATCC 7469; format: functional, organism-based
How it was run: (§2)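 Lactobacillus casei growth was measured in medium with folate at 1 ng/mL.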

Lacticaseibacillus casei [6] = assay: Compound was evaluated for growth inhibition in Lactobacillus casei MTX-resistant; format: functional, organism-based; how it was run: as §2
Thymidylate synthase = biological target: T1, Thymidylate synthase (Lactobacillus casei, UniProt P00469); assay: Compound was evaluated for the inhibition of thymidylate synthase (TS) derived from Lactobacillus casei; set-up: species or system Lacticaseibacillus casei
T1 sequence (P00469 whole entry): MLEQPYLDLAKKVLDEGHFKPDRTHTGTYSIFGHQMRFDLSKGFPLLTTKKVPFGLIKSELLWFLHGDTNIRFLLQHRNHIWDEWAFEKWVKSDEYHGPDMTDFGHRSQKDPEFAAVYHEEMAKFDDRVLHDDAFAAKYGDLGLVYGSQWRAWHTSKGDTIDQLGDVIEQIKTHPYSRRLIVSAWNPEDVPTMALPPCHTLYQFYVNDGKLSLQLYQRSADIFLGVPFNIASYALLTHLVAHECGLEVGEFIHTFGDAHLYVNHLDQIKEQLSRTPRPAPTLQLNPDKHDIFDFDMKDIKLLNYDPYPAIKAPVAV

[7] = Lacticaseibacillus casei, read-out: IC50

| SMILES | IC50 (Enterococcus faecium [1]) [ng/mL] | IC50 (Dihydrofolate reductase) [nM] | IC50 (L1210 [2]) [nM] | Ki (L1210 [3]) [nM] | IC50 (Enterococcus faecium [4]) [µg/mL] | IC50 (Lacticaseibacillus casei [5]) [ng/mL] | IC50 (Lacticaseibacillus casei [6]; [7]) [µg/mL] | IC50 (Thymidylate synthase) [µM] | IC50 (Lacticaseibacillus casei [6]) [µg/mL] |
| --- | --- | --- | --- | --- | --- | --- | --- | --- | --- |
| Nc1nc(N)c2c(n1)CCC1CC(c3ccc(C(=O)NC(CCC(=O)O)C(=O)O)cc3)C(=O)N21 (configuration not stated) | 6.2 (≈ 0.0132 µM) | 1600 | > 10000 | > 10 | > 10 | 0.54 (≈ 0.00115 µM) | > 10 | > 200 | – |
| Nc1nc(N)c2c(n1)CCC1CC(c3ccc(C(=O)NC(CCC(=O)O)C(=O)O)cc3)CN21 (configuration not stated) | 2 (≈ 0.0044 µM) | 1500 | 250 | > 10 | 0.53 (≈ 1.17 µM) | 1 (≈ 0.0022 µM) | > 10 | > 500 | – |
| CN(Cc1cnc2nc(N)nc(N)c2n1)c1ccc(C(=O)N[C@@H](CCC(=O)O)C(=O)O)cc1 [METHOTREXATE] | 0.2 (≈ 0.00044 µM) | – | 2.5 | 0.0032 | 3.3 (≈ 7.26 µM) | 0.009 (≈ 1.98e-05 µM) | – | – | > 500 |
